The source of these data is ChEMBL document CHEMBL1122927, “Metabolism of the nigrostriatal toxin 1-methyl-4-phenyl-1,2,3,6-tetrahydropyridine by liver homogenate fractions” (J Med Chem, 1985).

Holding throughout (format): ADME
What all share (settings): microsomes

The species entered for data set [1] is Oryctolagus cuniculus. The experiment in a line: Formation of metabolite by rabbit liver microsomal preparation in presence of SKF525A,at 2 hour. In a few lines:
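Rabbit liver microsomes were preincubated 5 min with SKF 525A (5 × 10⁻⁴ M) before MPTP (0.5–1.0 mM) was added. Run in 100 mM Hepes pH 7.6 with an NADPH-generating system, 2–3 mg protein/mL, 37 °C, 2 h. Stopped with cold acetonitrile. Nor and N-oxide products quantified by reverse-phase HPLC (254 nm) as nmol/mL per 2 h.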
(Liver microsomes are vesicles of endoplasmic reticulum, rich in cytochrome P450 enzymes.)

The species entered for data set [2] is Oryctolagus cuniculus. Put plainly: Formation of metabolite by rabbit liver microsomal preparation in presence of NADPH, at 2 hours. The gist of the method: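 Male New Zealand white rabbit liver microsomes (100000g pellet, 2–3 mg protein/mL) in 100 mM Hepes pH 7.6 with an NADPH-generating system and 0.5–1.0 mM MPTP, in air, 37 °C, 2 h. Stopped with 2 volumes ice-cold acetonitrile, then centrifuged. Reverse-phase HPLC (acetonitrile/100 mM acetic acid 65:35, pH 5.6, 254 nm) quantified nor and N-oxide peaks as nmol/mL per 2 h.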

Data set [3] is filed under the species Oryctolagus cuniculus. Put plainly: Formation of metabolite by rabbit liver microsomal preparation in absence of NADPH, at 2 hours. In a few lines:
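Rabbit liver microsomes (2–3 mg protein/mL), 100 mM Hepes pH 7.6, 0.5–1.0 mM MPTP, with the NADPH-generating system omitted; 37 °C for 2 h. Stopped with cold acetonitrile and centrifuged. Nor and N-oxide products measured by reverse-phase HPLC at 254 nm as nmol/mL per 2 h.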

The species entered for data set [4] is Oryctolagus cuniculus. The experiment in a line: Formation of metabolite by rabbit liver microsomal preparation in presence of N2,at 2 hour. In a few lines:
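Incubation under 100% N2, with N2-saturated buffer in sealed vials. Rabbit liver microsomes (2–3 mg protein/mL), 100 mM Hepes pH 7.6, NADPH-generating system, 0.5–1.0 mM MPTP, 37 °C, 2 h. Stopped with ice-cold acetonitrile. Nor and N-oxide products read by reverse-phase HPLC at 254 nm, expressed as nmol/mL per 2 h.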

The species named for data set [5] is Oryctolagus cuniculus. The experiment in a line: Formation of metabolite by rabbit liver microsomal preparation in presence of Co-O2 (90:10),at 2 hour. In a few lines: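 Buffer was saturated with CO-O2 (90:10), and incubation ran in sealed vials under that gas. Rabbit liver microsomes (2–3 mg protein/mL), 100 mM Hepes pH 7.6, NADPH-generating system, 0.5–1.0 mM MPTP, 37 °C, 2 h. Stopped with cold acetonitrile. Nor and N-oxide products quantified by reverse-phase HPLC (254 nm) as nmol/mL per 2 h.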

On to `C[N+]1([O-])CC=C(c2ccccc2)CC1` (stereo not given), for which the Amount of metabolite worked out at 170 nM ml-1 in the data set listed under Oryctolagus cuniculus [1]; 190 nM ml-1 in the data set listed under Oryctolagus cuniculus [2]; 0 nM ml-1 in the data set filed under Oryctolagus cuniculus [3]; 0 nM ml-1 in the data set listed under Oryctolagus cuniculus [4]; 160 nM ml-1 in the data set listed under Oryctolagus cuniculus [5].

As for `C1=C(c2ccccc2)CCNC1`, the Amount of metabolite in the data set listed under Oryctolagus cuniculus [1] is reported as 70 nM ml-1; in the data set filed under Oryctolagus cuniculus [2], 130 nM ml-1; in the data set listed under Oryctolagus cuniculus [3], 0 nM ml-1; in the data set listed under Oryctolagus cuniculus [4] it was 16 nM ml-1; in the data set listed under Oryctolagus cuniculus [5] it was 53 nM ml-1.
